For orientation: inhibition means the share of the control response that was lost under treatment. A lower inhibition goes with a response near the control.

Data on ten substances can be found in ChEMBL document CHEMBL1149892, “Structure-antifungal activity relationship of His-Phe-Arg-Trp-Gly-Lys-Pro-Val-NH2 and analogues” (2008).

What all share (type): functional
The test system of assay [1] is Cryptococcus neoformans. Briefly: Antifungal activity against Cryptococcus neoformans ATCC 32264 at 12.5 uM after 48 hrs relative to amphotericin B. The following applies: ATCC 32264, 48 h. The essentials: (§1)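 Microplate assay in RPMI-1640 with DMSO-dissolved peptide, final DMSO ≤2%. Inoculum is 1–5 × 10^3 CFU/mL from slants grown 24 h at 35 °C. Plates are held 48 h at 35 °C in a moist, dark chamber and read at OD405. Inhibition is taken against a DMSO-matched growth control after sterility-well subtraction; amphotericin B is set as 100%. Duplicate determinations.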

The test system of assay [2] is Cryptococcus neoformans. Briefly: Antifungal activity against Cryptococcus neoformans ATCC 32264 at 0.81uM after 48 hrs relative to amphotericin B. Conditions: ATCC 32264, 48 h. The essentials:
as §1

Assay [3] deals with Candida albicans. The experiment in a line: Antifungal activity against Candida albicans 10231 at 200 uM after 24 hrs relative to amphotericin B. The essentials: (§2)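 Broth microdilution in RPMI-1640. Peptides come from DMSO stocks, final DMSO ≤2%, at final 200 and 100 μM. Inoculum is 1–5 × 10^3 CFU/mL from strains grown 24 h at 35 °C on Sabouraud-chloramphenicol agar. […] Growth control carries matched DMSO; amphotericin B defines 100% inhibition. Run in duplicate.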

The test system of assay [4] is Cryptococcus neoformans. The experiment in a line: Antifungal activity against Cryptococcus neoformans ATCC 32264 at 25 uM after 48 hrs relative to amphotericin B. The following applies: ATCC 32264, 48 h. The essentials:
as §1

For assay [5], the system named is Cryptococcus neoformans. Briefly: Antifungal activity against Cryptococcus neoformans ATCC 32264 at 6.25 uM after 48 hrs relative to amphotericin B. Conditions: ATCC 32264, 48 h. In outline: as §1
The subject of assay [6] is Candida tropicalis. The experiment in a line: Antifungal activity against Candida tropicalis C 131 at 100 uM after 24 hrs relative to amphotericin B. The essentials: as §2
For assay [7], the system named is Cryptococcus neoformans. The experiment in a line: Antifungal activity against Cryptococcus neoformans ATCC 32264 at 100 uM after 48 hrs relative to amphotericin B. Conditions: ATCC 32264, 48 h. The essentials: as §1
Assay [8] has as its system Cryptococcus neoformans. Briefly: Antifungal activity against Cryptococcus neoformans ATCC 32264 at 3.25 uM after 48 hrs relative to amphotericin B. The following applies: ATCC 32264, 48 h. The essentials:
as §1

Assay [9] deals with Cryptococcus neoformans. The experiment in a line: Antifungal activity against Cryptococcus neoformans ATCC 32264 at 200 uM after 48 hrs relative to amphotericin B. The following applies: ATCC 32264, 48 h. In outline:
as §1

For assay [10], the system named is Cryptococcus neoformans. The experiment in a line: Antifungal activity against Cryptococcus neoformans ATCC 32264 at 1.62 uM after 48 hrs relative to amphotericin B. Conditions: ATCC 32264, 48 h. In outline:
as §1

For assay [11], the system named is Cryptococcus neoformans. Briefly: Antifungal activity against Cryptococcus neoformans ATCC 32264 at 0.40 uM after 48 hrs relative to amphotericin B. Conditions: ATCC 32264, 48 h. The essentials: as §1
In assay [12] the test system is Candida albicans. Briefly: Antifungal activity against Candida albicans 10231 at 100 uM after 24hrs relative to amphotericin B. In outline: as §2
The subject of assay [13] is Candida tropicalis. The experiment in a line: Antifungal activity against Candida tropicalis C 131 at 200 uM after 24 hrs relative to amphotericin B. In outline:
as §2

Assay [14] has as its system Cryptococcus neoformans. The experiment in a line: Antifungal activity against Cryptococcus neoformans ATCC 32264 at 50 uM after 48 hrs relative to amphotericin B. The following applies: ATCC 32264, 48 h. In outline:
as §1

In the assay with Cryptococcus neoformans [1], H-HFKWGKFV-NH2 returned an inhibition at 12.5 µM of 0%. This substance came in with an inhibition at 0.81 µM with Cryptococcus neoformans [2] of 0%. The inhibition at 200 µM in the assay on Candida albicans [3] stood at 72%; with Cryptococcus neoformans [9] it was 97%; in the assay on Candida tropicalis [13] it was 22%. Moreover, in the assay with Cryptococcus neoformans [4], the inhibition at 25 µM was 0%. Further, in the assay with Cryptococcus neoformans [5], the inhibition at 6.25 µM turned out to be 0%. For the same substance, the inhibition at 100 µM was determined as 0% with Candida tropicalis [6], 38% in the assay with Cryptococcus neoformans [7] and 0% in the assay on Candida albicans [12]. Moreover, 3.25 µM produced 0% inhibition in the assay on Cryptococcus neoformans [8]. Further, the inhibition at 1.62 µM in the assay with Cryptococcus neoformans [10] is 0%. In addition, in the assay with Cryptococcus neoformans [11], testing at 0.4 µM gave an inhibition of 0%.

In turn, H-HFKWGKYV-NH2 yielded an inhibition at 50 µM in the assay on Cryptococcus neoformans [14] of 50%. For the same substance, in the assay on Cryptococcus neoformans [1], the inhibition at 12.5 µM was 40%. In the assay on Cryptococcus neoformans [2], this substance returned an inhibition at 0.81 µM of 31%. Besides, the inhibition at 200 µM in the assay on Candida albicans [3] worked out at 15%; in the assay on Cryptococcus neoformans [9], 83%; in the assay with Candida tropicalis [13], 0%. The substance further showed an inhibition at 25 µM with Cryptococcus neoformans [4] of 49%. 6.25 µM produced 31% inhibition in the assay with Cryptococcus neoformans [5]. The inhibition at 100 µM was determined as 0% with Candida tropicalis [6], 50% in the assay with Cryptococcus neoformans [7] and 0% in the assay with Candida albicans [12]. For the same substance, the inhibition at 3.25 µM with Cryptococcus neoformans [8] came to 36%. The substance further yielded an inhibition at 1.62 µM in the assay with Cryptococcus neoformans [10] of 33%. In addition, 0.4 µM produced 26% inhibition in the assay on Cryptococcus neoformans [11].

Regarding H-HFRWGKFV-NH2, at 50 µM the inhibition in the assay with Cryptococcus neoformans [14] was 15%. This substance yielded an inhibition at 12.5 µM in the assay on Cryptococcus neoformans [1] of 0%. Further, in the assay on Cryptococcus neoformans [2], the inhibition at 0.81 µM came to 0%. For the same substance, the inhibition at 200 µM with Candida albicans [3] worked out at 61%; in the assay with Cryptococcus neoformans [9] it was 77%; in the assay with Candida tropicalis [13], 19%. This substance came in with an inhibition at 25 µM in the assay with Cryptococcus neoformans [4] of 2%. The substance further registered an inhibition at 6.25 µM in the assay on Cryptococcus neoformans [5] of 0%. The figures for the inhibition at 100 µM with Candida tropicalis [6], with Cryptococcus neoformans [7] and in the assay with Candida albicans [12] were 9%, 15% and 5%, respectively. Also, in the assay with Cryptococcus neoformans [8], the inhibition at 3.25 µM was determined as 0%. The substance further yielded an inhibition at 1.62 µM with Cryptococcus neoformans [10] of 0%. For the same substance, the inhibition at 0.4 µM with Cryptococcus neoformans [11] amounted to 0%.

H-HFRWGKPV-NH2 showed an inhibition at 50 µM in the assay on Cryptococcus neoformans [14] of 0%. In the assay with Cryptococcus neoformans [1], this substance returned an inhibition at 12.5 µM of 0%. For the same substance, testing at 0.81 µM with Cryptococcus neoformans [2] gave an inhibition of 0%. Besides, the figures for the inhibition at 200 µM with Candida albicans [3], with Cryptococcus neoformans [9] and with Candida tropicalis [13] were 0%, 24% and 0%, respectively. In addition, at 25 µM the inhibition in the assay with Cryptococcus neoformans [4] was 0%. This substance showed an inhibition at 6.25 µM in the assay on Cryptococcus neoformans [5] of 0%. Moreover, the values for the inhibition at 100 µM in the assay on Candida tropicalis [6], in the assay on Cryptococcus neoformans [7] and with Candida albicans [12] were 0%, 9% and 0%, respectively. In the assay with Cryptococcus neoformans [8], the inhibition at 3.25 µM was 0%. Besides, the inhibition at 1.62 µM in the assay with Cryptococcus neoformans [10] turned out to be 0%. In the assay with Cryptococcus neoformans [11], at 0.4 µM the inhibition was 0%.

Regarding H-HFRWGKYV-NH2, in the assay with Cryptococcus neoformans [14], the inhibition at 50 µM stood at 56%. Besides, in the assay on Cryptococcus neoformans [1], the inhibition at 12.5 µM was 28%. This substance also returned an inhibition at 0.81 µM with Cryptococcus neoformans [2] of 0%. The inhibition at 200 µM in the assay with Candida albicans [3] worked out at 43%; in the assay on Cryptococcus neoformans [9], 99%; in the assay with Candida tropicalis [13] it was 21%. This substance also gave an inhibition at 25 µM with Cryptococcus neoformans [4] of 41%. The inhibition at 6.25 µM with Cryptococcus neoformans [5] amounted to 24%. The results for the inhibition at 100 µM with Candida tropicalis [6], with Cryptococcus neoformans [7] and in the assay with Candida albicans [12] were 0%, 58% and 0%, respectively. Further, the inhibition at 3.25 µM in the assay with Cryptococcus neoformans [8] was determined as 10%. Moreover, in the assay with Cryptococcus neoformans [10], testing at 1.62 µM gave an inhibition of 6%. In the assay on Cryptococcus neoformans [11], this substance returned an inhibition at 0.4 µM of 0%.

In turn, H-HFRWGRFV-NH2 showed an inhibition at 50 µM in the assay on Cryptococcus neoformans [14] of 67%. The substance also yielded an inhibition at 12.5 µM in the assay on Cryptococcus neoformans [1] of 26%. Also, the inhibition at 0.81 µM in the assay with Cryptococcus neoformans [2] worked out at 10%. Besides, the inhibition at 200 µM in the assay on Candida albicans [3] is 80%; in the assay with Cryptococcus neoformans [9], 94%; in the assay with Candida tropicalis [13], 64%. In the assay on Cryptococcus neoformans [4], this substance came in with an inhibition at 25 µM of 26%. Besides, testing at 6.25 µM with Cryptococcus neoformans [5] gave an inhibition of 18%. For the same substance, the figures for the inhibition at 100 µM in the assay with Candida tropicalis [6], with Cryptococcus neoformans [7] and in the assay with Candida albicans [12] were 1%, 72% and 1%, respectively. The same substance had an inhibition at 3.25 µM in the assay with Cryptococcus neoformans [8] of 12%. Moreover, testing at 1.62 µM in the assay on Cryptococcus neoformans [10] gave an inhibition of 11%. In addition, in the assay with Cryptococcus neoformans [11], 0.4 µM produced 7% inhibition.

In the assay on Cryptococcus neoformans [14], H-HYKWGKFV-NH2 showed an inhibition at 50 µM of 43%. Moreover, at 12.5 µM the inhibition in the assay with Cryptococcus neoformans [1] was 34%. Also, in the assay with Cryptococcus neoformans [2], the inhibition at 0.81 µM was 0%. For the same substance, the inhibition at 200 µM in the assay on Candida albicans [3] was 0%; in the assay on Cryptococcus neoformans [9] it was 41%; in the assay on Candida tropicalis [13] it was 1%. This substance also displayed an inhibition at 25 µM in the assay on Cryptococcus neoformans [4] of 38%. 6.25 µM produced 0% inhibition with Cryptococcus neoformans [5]. Moreover, the inhibition at 100 µM in the assay with Candida tropicalis [6] was found to be 0%; in the assay with Cryptococcus neoformans [7], 25%; with Candida albicans [12], 0%. This substance also returned an inhibition at 3.25 µM in the assay on Cryptococcus neoformans [8] of 0%. In the assay with Cryptococcus neoformans [10], this substance came in with an inhibition at 1.62 µM of 0%. In addition, in the assay on Cryptococcus neoformans [11], the inhibition at 0.4 µM worked out at 0%.

On to H-HYKWGKYV-NH2, for which, in the assay on Cryptococcus neoformans [14], 50 µM produced 39% inhibition. Also, testing at 12.5 µM with Cryptococcus neoformans [1] gave an inhibition of 19%. The inhibition at 200 µM was determined as 0% with Candida albicans [3], 63% with Cryptococcus neoformans [9] and 3% in the assay on Candida tropicalis [13]. Further, testing at 25 µM in the assay with Cryptococcus neoformans [4] gave an inhibition of 22%. In addition, 6.25 µM produced 10% inhibition with Cryptococcus neoformans [5]. Further, the inhibition at 100 µM in the assay on Candida tropicalis [6] was 0%; in the assay with Cryptococcus neoformans [7], 42%; with Candida albicans [12], 0%.

With H-HYKWGRFV-NH2, the inhibition at 0.81 µM with Cryptococcus neoformans [2] turned out to be 2%. The inhibition at 200 µM with Candida albicans [3] was determined as 11%; in the assay with Cryptococcus neoformans [9], 89%; in the assay with Candida tropicalis [13], 23%. In addition, the inhibition at 6.25 µM with Cryptococcus neoformans [5] was 19%. Further, the inhibition at 100 µM was determined as 0% in the assay with Candida tropicalis [6], 47% with Cryptococcus neoformans [7] and 0% in the assay on Candida albicans [12]. Moreover, testing at 3.25 µM in the assay on Cryptococcus neoformans [8] gave an inhibition of 17%. Also, the inhibition at 1.62 µM in the assay on Cryptococcus neoformans [10] amounted to 21%. In the assay on Cryptococcus neoformans [11], testing at 0.4 µM gave an inhibition of 0%.

In the assay on Cryptococcus neoformans [14], H-HYRWGKFV-NH2 gave an inhibition at 50 µM of 37%. This substance had an inhibition at 12.5 µM in the assay with Cryptococcus neoformans [1] of 21%. Further, in the assay on Cryptococcus neoformans [2], the inhibition at 0.81 µM was found to be 0%. For the same substance, the values for the inhibition at 200 µM with Candida albicans [3], in the assay on Cryptococcus neoformans [9] and with Candida tropicalis [13] were 10%, 35% and 1%, respectively. This substance had an inhibition at 25 µM in the assay on Cryptococcus neoformans [4] of 24%. 6.25 µM produced 16% inhibition with Cryptococcus neoformans [5]. The inhibition at 100 µM was 0% in the assay with Candida tropicalis [6], 21% in the assay with Cryptococcus neoformans [7] and 0% in the assay on Candida albicans [12]. Further, the inhibition at 3.25 µM with Cryptococcus neoformans [8] came to 16%. For the same substance, 1.62 µM produced 5% inhibition with Cryptococcus neoformans [10]. The substance also gave an inhibition at 0.4 µM in the assay on Cryptococcus neoformans [11] of 0%.
